ChEMBL document CHEMBL1150284, “Synthesis, characterization, and metabolic stability of porphyrin-peptide conjugates bearing bifunctional signaling sequences” (J Med Chem, 2008)
Numbered stars: 1 amine (or outer) side, 2 acyl side, 3 side chain; on linkers, the order of the positions; unused ones are H or OH. Square brackets hold non-standard residues; d marks the D form. Peptide text beside a SMILES is read from it. * marks the point of attachment. X1 = O=C(COCC(=O)*)Nc1ccc(-c2c3nc(c(-c4ccccc4)c4ccc([nH]4)c(-c4ccccc4)c4nc(c(-c5ccccc5)c5ccc2[nH]5)C=C4)C=C3)cc1; NH(CH2CH2O)6CH2CO = O=C(COCCOCCOCCOCCOCCOCCN[*:1])[*:2]

Assays:
[1] = Drug uptake in human HEp2 cells at 10 uM; assay type: ADME, cell-based; conditions: hep-2, 10 µM, TDE = time-dependent effect
Method in brief: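 HEp2 cells seeded 10000/well, grown 36 h, then given 10 µM conjugate (diluted from 10 mM water stock) for 0, 1, 2, 4, 8, 24 h. After PBS wash, lysis in 0.25% Triton X-100/PBS; conjugate read by fluorescence 440/650 nm, cell number by CyQuant.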

HEp-2 [2] = experiment: Cytotoxicity against human HEp2 cells in dark; assay type: functional, cell-based
Method in brief: (§1)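 HEp2 cells (DMEM/Advanced MEM 50:50, 5% FBS) plated 10000/well, 36–48 h attachment; exposed to rising conjugate concentrations up to 100 µM overnight in dark. Viability by Cell Titer Blue fluorescence 520/584 nm, normalized to untreated (100%) and 0.2% saponin-treated (0%) cells.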

HEp-2 [3] = experiment: Phototoxicity against human HEp2 cells on exposure of 1 J/cm'2 light; assay type: functional, cell-based; conditions: HEp-2, light or radiation study
Method in brief: (§2)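 HEp2 cells plated as for dark assay, loaded with 0, 0.625, 1.25, 2.5, 5, 10 µM conjugate; medium swapped for one with 50 mM HEPES pH 7.4, cells on ice irradiated 20 min by 100 W halogen lamp through 610 nm long-pass filter and water IR filter (~1 J/cm2). Overnight incubation, then Cell Titer Blue viability read as in dark assay.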

[4] = Stability at pH 7.4 after 24 hrs; assay type: physicochemical; conditions: buffer, pH 7.4, 24 h
Method in brief: (§3)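 Nonenzymatic hydrolysis: 100 µM conjugate in 50 mM PBS pH 7.4 or 50 mM acetate buffer pH 5.0, 37 °C for 24 h; products identified by MALDI-TOF MS with CCA matrix.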

[5] = Stability at pH 5.0 after 24 hrs; assay type: physicochemical; conditions: buffer, pH 5, 24 h; method in brief: as §3
HEp-2 [6] = experiment: Cytotoxicity against human HEp2 cells in dark up to 100 uM; assay type: functional, cell-based; method in brief: as §1
HEp-2 [7] = experiment: Phototoxicity against human HEp2 cells on exposure of 1 J/cm'2 light up to 10 uM; assay type: functional, cell-based; method in brief: as §2

## CC[C@H](C)[C@H](NC(=O)[C@H](CCCCN)NC(=O)[C@@H](NC(=O)[C@H](CCC(N)=O)NC(=O)[C@H](CCCNC(=N)N)NC(=O)COCCOCCOCCOCCOCCOCCNC(=O)COCC(=O)Nc1ccc(-c2c3nc(c(-c4ccccc4)c4ccc([nH]4)c(-c4ccccc4)c4nc(c(-c5ccccc5)c5ccc2[nH]5)C=C4)C=C3)cc1)[C@@H](C)CC)C(=O)N[C@@H](Cc1c[nH]c2ccccc12)C(=O)N[C@@H](Cc1ccccc1)C(=O)N[C@@H](CCC(N)=O)C(=O)N[C@@H](CC(N)=O)C(=O)N[C@@H](CCCNC(=N)N)C(=O)N[C@@H](CCCNC(=N)N)C(=O)N[C@@H](CCSC)C(=O)N[C@@H](CCCCN)C(=O)N[C@@H](Cc1c[nH]c2ccccc12)C(=O)N[C@@H](CCCCN)C(=O)N[C@@H](CCCCN)C(=O)N[C@@H](C)C(=O)N1CCC[C@H]1C(=O)N1CCC[C@H]1C(=O)N[C@@H](CCCCN)C(=O)N[C@@H](CCCCN)C(=O)N[C@@H](CCCCN)C(=O)N[C@@H](CCCNC(=N)N)C(=O)N[C@@H](CCCCN)C(=O)N[C@H](C(=O)NCC(=O)O)C(C)C (X1-[NH(CH2CH2O)6CH2CO]RQIKIWFQNRRMKWKKAPPKKKRKVG-OH)
[1]
  Activity: tde
HEp-2 [2]
  IC50: 53 µM
HEp-2 [3]
  IC50: 9.3 µM
[4]
  Stability: Stable
[5]
  Stability: Stable

## CSCC[C@H](NC(=O)COCCOCCOCCOCCOCCOCCNC(=O)COCC(=O)Nc1ccc(-c2c3nc(c(-c4ccccc4)c4ccc([nH]4)c(-c4ccccc4)c4nc(c(-c5ccccc5)c5ccc2[nH]5)C=C4)C=C3)cc1)C(=O)NCC(=O)N[C@@H](CC(C)C)C(=O)NCC(=O)N[C@@H](CC(C)C)C(=O)N[C@@H](Cc1cnc[nH]1)C(=O)N[C@@H](CC(C)C)C(=O)N[C@@H](CC(C)C)C(=O)N[C@H](C(=O)N[C@@H](CC(C)C)C(=O)N[C@@H](C)C(=O)N[C@@H](C)C(=O)N[C@@H](C)C(=O)N[C@@H](CC(C)C)C(=O)N[C@@H](CCC(N)=O)C(=O)NCC(=O)N[C@@H](C)C(=O)N[C@@H](Cc1c[nH]c2ccccc12)C(=O)N[C@@H](CO)C(=O)N[C@@H](CCC(N)=O)C(=O)N[C@@H](C)C(=O)N1CCC[C@H]1C(=O)N1CCC[C@H]1C(=O)N[C@@H](CCCCN)C(=O)N[C@@H](CCCCN)C(=O)N[C@@H](CCCCN)C(=O)N[C@@H](CCCNC(=N)N)C(=O)N[C@@H](CCCCN)C(=O)N[C@H](C(=O)NCC(=O)O)C(C)C)C(C)C (X1-[NH(CH2CH2O)6CH2CO]MGLGLHLLVLAAALQGAWSQAPPKKKRKVG-OH)
[1]
  Activity: tde
HEp-2 [6]
  Activity: Not toxic
HEp-2 [7]
  Activity: Not toxic
[4]
  Stability: Stable
[5]
  Stability: Stable

## CC(C)[C@H](NC(=O)[C@H](CCCCN)NC(=O)[C@H](CCCNC(=N)N)NC(=O)[C@H](CCCCN)NC(=O)[C@H](CCCCN)NC(=O)[C@H](CCCCN)NC(=O)[C@@H]1CCCN1C(=O)[C@@H]1CCCN1C(=O)[C@H](C)NC(=O)COCCOCCOCCOCCOCCOCCNC(=O)COCC(=O)Nc1ccc(-c2c3nc(c(-c4ccccc4)c4ccc([nH]4)c(-c4ccccc4)c4nc(c(-c5ccccc5)c5ccc2[nH]5)C=C4)C=C3)cc1)C(=O)N[C@@H](CCC(=O)O)C(=O)N[C@@H](CC(=O)O)C(=O)N1CCC[C@H]1C(=O)N[C@@H](CCCNC(=N)N)C(=O)N[C@@H](CCCCN)C(=O)N[C@@H](CCCCN)C(=O)N[C@@H](CCCNC(=N)N)C(=O)N[C@@H](CCCNC(=N)N)C(=O)N[C@@H](CCC(N)=O)C(=O)N[C@@H](CCCNC(=N)N)C(=O)N[C@@H](CCCNC(=N)N)C(=O)N[C@@H](CCCNC(=N)N)C(=O)N1CCC[C@H]1C(=O)N1CCC[C@H]1C(=O)N[C@@H](CCC(N)=O)C(=O)NCC(=O)O (X1-[NH(CH2CH2O)6CH2CO]APPKKKRKVEDPRKKRRQRRRPPQG-OH)
[1]
  Activity: tde
HEp-2 [2]
  IC50: 34 µM
HEp-2 [3]
  IC50: 7.5 µM
[4]
  Stability: Stable
[5]
  Stability: Stable
